Active and inactive are the calls of the source. The calls are words filed in the database; no cut-off is given here.
Assays:
HCT-15 = test: Growth inhibition of human HCT15 cells by SRB assay; format: functional
MDA-MB-231 = test: Growth inhibition of human MDA-MB-231 cells by SRB assay; format: functional
NCI-H23 = test: Growth inhibition of human NCI-H23 cells by SRB assay; format: functional
NUGC-3 = test: Growth inhibition of human NUGC3 cells by SRB assay; format: functional
PC-3 = test: Growth inhibition of human PC3 cells by SRB assay; format: functional
[1] = target: Rho-related GTP-binding protein RhoB (Homo sapiens) (UniProt P62745); test: Transactivation of RhoB (unknown origin) transfected in human HeLa cells at 5 uM by dual luciferase reporter gene assay; format: cell-based
Sequence of Rho-related GTP-binding protein RhoB (Homo sapiens) (P62745 whole entry): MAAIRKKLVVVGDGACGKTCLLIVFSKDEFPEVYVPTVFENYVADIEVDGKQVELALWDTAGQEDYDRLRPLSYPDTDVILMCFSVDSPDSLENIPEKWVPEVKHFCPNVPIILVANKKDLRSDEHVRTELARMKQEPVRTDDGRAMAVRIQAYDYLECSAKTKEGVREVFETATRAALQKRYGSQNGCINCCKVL
Method in brief: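 HeLa cells at 75–90% confluency were transiently cotransfected with a pGL2-RhoB-firefly luciferase promoter construct, then exposed to compounds. RhoB promoter activation was read as luciferase activity with a dual-luciferase reporter system. NSC126188 and perifosine, each at the same concentration as the compounds, served as positive controls.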

ACHN = test: Growth inhibition of human ACHN cells by SRB assay; format: functional

SMILES | GI50 (HCT-15) | GI50 (MDA-MB-231) | GI50 (NCI-H23) [nM] | GI50 (PC-3) | Activity [1] | GI50 (ACHN) | GI50 (NUGC-3) [nM]
CCCCCCCCCCCCCCS(=O)(=O)N1CCC[N+](C)(C)CC1 | 380 nM | 830 nM | 800 | 620 nM | Active | 1330 nM | 250
CCCCCCCCCCCCCCCCCCOP(=O)([O-])OC1CC[N+](C)(C)CC1 [PERIFOSINE] | – | – | – | 440 nM | – | – | 540
CCCCCCCCCCCCS(=O)(=O)N1CCC[N+](C)(C)CC1 | 960 nM | 840 nM | 960 | 380 nM | Active | 1160 nM | 240
CCCCCCCCCCCCCC(=O)N1CCC[N+](C)(Cc2ccccc2)CC1 (stereo not given) | inactive | 1160 nM | 1070 | 450 nM | Active | 1000 nM | 310
C=CC[N+]1(C)CCCN(C(=O)CCCCCCCCCCCCC)CC1 (stereo not given) | inactive | 450 nM | 280 | 180 nM | Active | 440 nM | 260
CCCCCCCCCCCCCCCCS(=O)(=O)N1CCC[N+](C)(C)CC1 | 770 nM | 590 nM | 3400 | 400 nM | Active | 2010 nM | 380
CCCCCCCCCCCCCC(=O)N1CCC[N+](C)(C)CC1 | 1700 nM | 980 nM | 1360 | 360 nM | Active | 490 nM | 80
CCCCCCCCCCCCCC(=O)N1CCC[N+](C)(CC)CC1 (stereo not given) | 1860 nM | 680 nM | 1180 | 270 nM | Active | 1610 nM | 220
CCCCCCCCCCCCCCCCCCCC(=O)N1CCC[N+](C)(C)CC1 | 990 nM | 2220 nM | 3840 | inactive | Active | 2780 nM | 360
CCCCCCCCCCCCCC(=O)N1CCC[N+](C)(Cc2cccc([N+](=O)[O-])c2)CC1 (stereo not given) | inactive | 710 nM | 890 | 180 nM | Active | 820 nM | 460

Now from value to compound, other results behind:

GI50 (HCT-15) | GI50 (MDA-MB-231) | GI50 (NCI-H23) [nM] | GI50 (PC-3) | Activity [1] | GI50 (ACHN) | SMILES | GI50 (NUGC-3) [nM]
1360 nM | 3560 nM | 4140 | 540 nM | – | 4540 nM | CCCCCCCCCCCCCC(=O)Nc1ccc([N+](C)(C)C)cc1 | 740
inactive | 1480 nM | 1480 | 450 nM | – | 1100 nM | CCCCCCCCCCCCCC(=O)N1CCC[N+](C)(Cc2ccc(F)cc2)CC1 (stereo not given) | 940
3020 nM | 3680 nM | 1930 | 1630 nM | – | 1760 nM | CCCCCCCCCCCCCCCCCCCC(=O)Nc1ccc([N+](C)(C)C)cc1 | 1280
inactive | inactive | 3940 | 1020 nM | – | 4500 nM | CCCCCCCCCCCCS(=O)(=O)Nc1ccc([N+](C)(C)C)cc1 | 1210
1220 nM | 4340 nM | 3290 | 1200 nM | – | 1870 nM | CCCCCCCCCCCCCCCCCC(=O)Nc1ccc([N+](C)(C)C)cc1 | 410
2370 nM | 2830 nM | 1800 | 790 nM | – | 3150 nM | CCCCCCCCCCCCCCCC(=O)Nc1ccc([N+](C)(C)C)cc1 | 700
3380 nM | 4540 nM | 730 | 900 nM | – | inactive | CCCCCCCCCCCCCCS(=O)(=O)Nc1ccc([N+](C)(C)C)cc1 | 1740
930 nM | 940 nM | 2380 | 400 nM | Active | 400 nM | CCCCCCCCCCCCCCCC(=O)N1CCC[N+](C)(C)CC1 | 210
inactive | 1340 nM | 1450 | 630 nM | – | 1930 nM | CCCCCCCCCCCCCCCC(=O)N1CCC[N+](C)(Cc2cccc(OC(F)(F)F)c2)CC1 (stereo not given) | 870
580 nM | – | – | 480 nM | Active | – | CCCCCCCCCCCCCCCC(=O)N1CC[N+](C)(C)CC1 | 290
400 nM | 670 nM | 1160 | 240 nM | – | 570 nM | CCCCCCCCCCCCCCCCCC(=O)N1CCC[N+](C)(C)CC1 | 260
